Source: ChEMBL document CHEMBL1150817, “Annomolin and annocherimolin, new cytotoxic annonaceous acetogenins from Annona cherimolia seeds” (J Nat Prod, 2001)
Values after ≈ are worked out from the molar mass of the structure shown.

Legend:
PC-3 = test: Cytotoxicity against human PC3 cells after 7 days by MTT assay; format: functional; conditions: for EC50: Homo sapiens, PC-3, 168 h, read-out: ED50 (the source's name)
Summary of the method: (§1)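 Seven-day in vitro MTT assay run at the Purdue Cancer Center cell culture laboratory under standard protocols. Cell lines were A-549 lung carcinoma, MCF-7 breast carcinoma, HT-29 colon adenocarcinoma, A-498 kidney carcinoma, PC-3 prostate adenocarcinoma and MIA PaCa-2 pancreatic carcinoma. Adriamycin served as the positive control.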

MIA PaCa-2 = test: Cytotoxicity against human MIAPaCa2 cells after 7 days by MTT assay; format: functional; conditions: for EC50: Homo sapiens, MIA PaCa-2, 168 h, read-out: ED50 (the source's name); summary of the method: as §1
A498 = test: Cytotoxicity against human A498 cells after 7 days by MTT assay; format: functional; conditions: for EC50: Homo sapiens, A498, 168 h, read-out: ED50 (the source's name); summary of the method: as §1
A549 = test: Cytotoxicity against human A549 cells after 7 days by MTT assay; format: functional; conditions: A549, 168 h, read-out: ED50 (the source's name); summary of the method: as §1
MCF7 = test: Cytotoxicity against human MCF7 cells after 7 days by MTT assay; format: functional; summary of the method: as §1
HT-29 = test: Cytotoxicity against human HT-29 cells after 7 days by MTT assay; format: functional; summary of the method: as §1
[1] = Toxicity to Artemia salina; format: organism-based; conditions: in vivo
Summary of the method: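 Brine shrimp lethality test (BST) on larvae, run routinely on extracts, fractions and isolated compounds during activity-directed fractionation.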

For `COc1cccc2c1C(=O)c1c(O)c3c(c(O)c1C2=O)C[C@@](O)(C(=O)CO)C[C@@H]3O[C@H]1C[C@H](N)[C@H](O)[C@H](C)O1` [DOXORUBICIN], the EC50 (PC-3) was 0.0502 µg/mL (≈ 0.0924 µM), the EC50 (MIA PaCa-2) was 0.00262 µg/mL (≈ 0.00482 µM) and the EC50 (A498) was 0.00226 µg/mL (≈ 0.00416 µM). For the same compound, the EC50 (A549) was 0.00113 µg/mL (≈ 0.00208 µM), the EC50 (MCF7; Homo sapiens, MCF7, 168 h, read-out: ED50 (the source's name)) was 0.0182 µg/mL (≈ 0.0335 µM) and the EC50 (HT-29; Homo sapiens, HT-29, 168 h, read-out: ED50 (the source's name)) was 0.0128 µg/mL (≈ 0.0235 µM).

In the case of `CCCCCCCCCCCC/C=C\CC[C@@H](O)[C@H]1CC[C@H]([C@H](O)CCCC(O)CCCC[C@@H](O)CC2=C[C@H](C)OC2=O)O1` (stereo not given in full) [ANNOCHERIMOLIN], the EC50 (PC-3) is reported as 1.02 µg/mL (≈ 1.64 µM), the ED50 (MIA PaCa-2) is reported as 1.2 ×10⁻⁵ ug/ml and the EC50 (A498) is reported as 0.153 µg/mL (≈ 0.246 µM). For the same compound, the LC50 [1] was 0.0058 µg/mL (≈ 0.00931 µM), the EC50 (A549) was 1.56 µg/mL (≈ 2.5 µM) and the ED50 (MCF7) was 4.06 ×10⁻⁶ ug/ml. For the same compound, the ED50 (HT-29) was 2.49 ×10⁻⁶ ug/ml.

Work on `CCCCCCCCCCCCCC[C@H](O)[C@@H]1CC[C@@H](CCCCC[C@@H](O)[C@H](O)CC[C@@H](O)CC2=C[C@H](C)OC2=O)O1` [ANNOMOLIN] yielded an ED50 (PC-3) of 5.39 ×10⁻⁶ ug/ml, an EC50 (MIA PaCa-2) of 2.18 µg/mL (≈ 3.65 µM) and an ED50 (A498) of 6.88 ×10⁻⁴ ug/ml. It also gave an LC50 [1] of 0.0094 µg/mL (≈ 0.0157 µM), an EC50 (A549) of 2.37 µg/mL (≈ 3.97 µM) and an ED50 (MCF7) of 1.15 ×10⁻⁴ ug/ml. For the same compound, the ED50 (HT-29) was 8.92 ×10⁻⁵ ug/ml.
